The list is not random: actives were taken first. Their share in the collection is about 7.9%.
D1 mod: D1 dopamine receptor (human) allosteric modulation. HEK293 D1, CRE-luciferase, dopamine EC30 potentiation; actives deviate in either direction. 58,000 compounds, 5.9% hits. B-score at 10 µM. P21728;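 active = luminescence count or its row- and column-corrected plate score outside the 99.7% band of the plate's sample wells, on either side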
JNK3 blocker: blocks human JNK3 kinase activity; purified JNK3 kinase activity, HTS; inhibition, % at 8 µM; 60,000 compounds, 0.61% hits; AID 746; in the data active = inhibition above about 17%
Target sequence (P53779 whole entry, looked up): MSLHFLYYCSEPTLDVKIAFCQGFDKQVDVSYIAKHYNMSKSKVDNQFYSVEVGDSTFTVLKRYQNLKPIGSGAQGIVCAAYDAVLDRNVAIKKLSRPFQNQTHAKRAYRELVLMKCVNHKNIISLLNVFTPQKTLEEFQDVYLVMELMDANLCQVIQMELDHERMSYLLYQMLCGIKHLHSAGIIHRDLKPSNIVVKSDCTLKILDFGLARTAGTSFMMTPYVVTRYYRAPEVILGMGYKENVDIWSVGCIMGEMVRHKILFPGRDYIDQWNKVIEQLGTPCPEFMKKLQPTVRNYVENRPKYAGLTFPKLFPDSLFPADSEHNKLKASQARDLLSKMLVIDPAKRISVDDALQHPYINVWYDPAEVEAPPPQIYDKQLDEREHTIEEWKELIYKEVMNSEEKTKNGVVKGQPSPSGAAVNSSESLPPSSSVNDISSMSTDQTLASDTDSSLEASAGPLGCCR
SF-1 act: SF-1 (human) activation; 65,000 compounds, 1.9% hits; CHO-K1 Gal4-SF-1 LBD luciferase reporter; % increase over DMSO SF-1-specific signal; activation, % at 10 µM; Q13285;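 active = activation above the mean activation of all tested compounds plus 3 SD, cut at about 50% in these data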
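Material: Gal4–SF-1 LBD one-hybrid luciferase reporter in CHO-K1 cells | Amount: 4,000 cells per well | Compound dosing: 10 µM single point, 1% DMSO | Schedule: 20 h compound treatment, 37 °C | Measured by: SteadyLite luciferase luminescence | Evaluation: Percent activation versus DMSO | Control set: DMSO-treated SF-1-transfected cells as negative, DMSO-treated mock-transfected cells lacking SF-1 as background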
RORa activator: activates the human nuclear receptor RORA; P35398; CHO-K1 Gal4-RORA LBD luciferase reporter, luminescence; percent increase over mock-subtracted basal signal; activation, % at 10 µM; 65,000 compounds, 1.5% hits;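 active = activation above the mean of all tested compounds plus 3 SD, cut at about 49% in these data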
HEK293 NFkB inh: inhibitors of the PMA/ionomycin-induced NF-kB reporter in HEK293 cells. AID 465. inhibition, % at 3 µM. HEK-293 NF-kB luciferase reporter, luminescence. 62,000 compounds, 0.21% hits;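 active = inhibition above the mean of all tested compounds plus 3 SD, cut at about 40% in these data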
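Timing: 1 h pretreatment, 16 h stimulation, 37 °C; system: HEK-293 cells with stable firefly luciferase reporter driven by four HIV NF-kB elements; doses: 3 µM once, 0.30% DMSO; measured by: luciferase luminescence; control set: DMSO and 10 µM reference inhibitor; repeats: single test; reagent: PMA plus ionomycin mix as NF-kB-activating stimulus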
Hits are given with their value; - = inactive; . = no result shown.

SMILES	D1 mod	JNK3 blocker	SF-1 act	RORa activator	HEK293 NFkB inh
CC(=NC1CCCC1)c1c(C)[nH]n(-c2nc3ccccc3s2)c1=O	.	-	71	-	.
COC(=O)c1sccc1NC(=O)c1ccc(OC)cc1	-	38	-	-	-
c1ccc(N2CCN(c3nc4cc5c(cc4s3)OCCO5)CC2)cc1	.	-	61.4	77.0	-
CC(C)c1nnc(NC(=O)c2cccc(-n3cnnn3)c2)s1	-	-	-	-	-
c1ccc2c(CCNc3ncnc4nc[nH]c34)c[nH]c2c1	-5.5	-	-	-	-
Cc1nc2ccc(S(=O)(=O)NCC(=O)N3CCOCC3)cc2s1	-	-	-	-	-
c1ccc(Nc2ccccc2Nc2ccccn2)nc1	-	43	-	-	-
Cc1ccc(C(=O)Nc2nc3ccccc3n2CCN2CCCC2)cc1	-	-	-	62	-
Cc1ccc(NC(=O)NCCN2C(=O)C3C4C=CC(C4)C3C2=O)cc1 (stereo not given)	-	-	98	74	-
CN(CC1CCCO1)S(=O)(=O)c1ccc(C(=O)Nc2nc3cc4c(cc3s2)OCO4)cc1 (stereo not given)	-4.35	-	-	-	-
COC(=O)c1ccccc1NC(=O)c1noc2c1CC(C(C)(C)C)CC2 (stereo not given)	-	-	-	-	-
CC(C)(C)NCC1(CO)SC(N)=NC1=O (stereo not given)	-	-	-	-	-
CN1CCN(c2nc(N3CCN(c4ccccc4)CC3)ncc2F)CC1	-	-	-	-	-
COc1ccc(-c2nc(C#N)c(NCCCN(C)C)o2)cc1OC	-	-	-	-	-
COCCOC(=O)C1=C(C)NC2=C(C(=O)CC(C)(C)C2)C1c1ccc(N(C)C)cc1 (stereo not given)	-5.8	-	-	-	-
Cc1ccc2oc(=O)c3cnn(CC(=O)N4CCCc5ccccc54)c3c2c1	-	-	-	-	-
CCN1CCN(CCNC(=O)c2ccc(CS(=O)(=O)c3ccccc3C)o2)CC1	-	-	-	-	-
O=C(c1ccco1)N1CCN(c2ncnc3c(-c4ccccc4)nsc23)CC1	-	-	-	62.5	-
O=S(=O)(NC1CCCCC1NCc1ccco1)c1ccc(Cl)cc1 (stereo not given)	-2.3	-	-	-	-
CCN(CC)c1ccc2cc(-c3nnc(-c4ccncc4)o3)c(=O)oc2c1	.	-	73	-	.
CC(C)c1nnc(NC(=O)c2cnccn2)s1	-	-	51	-	-
Cc1ccc(S(=O)(=O)N2CCN(S(=O)(=O)c3ccc(C)cc3)C3OCCOC32)cc1 (stereo not given)	-	-	-	-	-
CCN(CC)C(=O)Oc1ccc2c(=O)c(-c3ccc(OC)cc3)coc2c1	.	-	71	69	-
Cc1ccc(OCCn2cc(/C(N)=N/O)c3ccccc32)cc1C	-3.1	-	-	-	-
N#Cc1cc2c(nc1SCc1ccncc1)CCC2	-	-	-	-	-
SMILES	D1 mod	JNK3 blocker	SF-1 act	RORa activator	HEK293 NFkB inh
Cc1ccc2cc(CN(Cc3ccco3)C(=O)c3cccs3)c(=O)[nH]c2c1	-	-	-	76	-
Cc1cnc(C(=O)Nc2nnc(C(C)C)s2)cn1	-	-	68	-	-
CCOC(=O)C1=C(C)NC(=O)C1CC(=O)Nc1ccccc1 (stereo not given)	.	-	-	-	.
CN1C(=S)SC(/[N+]([O-])=C\c2ccco2)C1(C)C (stereo not given)	-5.8	-	-	-	-
COC(=O)c1cn(CCOc2ccccc2)c2ccccc12	-	-	-	-	-
COc1cccc(C(=O)Nc2cccc(SC)c2)c1	-	-	81	51	-
O=C(Nc1nc2ccccc2n1CCN1CCCC1)c1ccc(Cl)cc1	-	-	55	99	-
N#CN=C1CCCCCN1CC(N)=O	-	-	-	-	-
CCOC(=O)C(C)n1cnc2c(nnn2Cc2ccc(C)cc2)c1=O (stereo not given)	-	-	-	-	-
Clc1cc(Cl)c2nc(N3CCOCC3)sc2c1	.	-	57.5	-	-
O=C(CN1CCCN(S(=O)(=O)c2ccc(Br)cc2)CC1)Nc1ccc2cn[nH]c2c1	-	-	-	-	-
Cc1ccc(S(=O)(=O)N(C)CC(=O)N2CCCc3ccccc32)cc1	-	-	-	-	-
COc1cccc(C2=CC(c3ccccc3)n3nnnc3N2)c1 (stereo not given)	.	-	-	78.7	.
FC(F)(F)Oc1ccc(Nc2nc3ccccc3o2)cc1	-	-	-	71	-
CCCc1nc2oc3c(NCCN(C)C)ncnc3c2c2c1CCCC2	3.2	-	-	-	-
CC(C)CCn1c(SCC(N)=O)nc2c1c(=O)n(C)c(=O)n2C	-	-	-	-	-
Cc1ccc(-n2c(SCC(=O)Nc3cc(C)on3)nc3c(c2=O)SC(C)C3)cc1 (stereo not given)	-	-	-	-	-
O=S(=O)(c1cnc[nH]1)N1CCc2ccccc21	-	-	-	-	-
NC(=O)N1CC(O)CC1C(=O)Nc1ccc(Cl)c(Cl)c1 (stereo not given)	-	-	-	-	-
Cc1c(C)c2c(C)nn(-c3ccccc3)c2[nH]c1=O	-	.	.	.	.
COc1ccc(NC(=O)NCCN2C(=O)C3C4C=CC(C4)C3C2=O)cc1 (stereo not given)	-	-	-	66	-
O=C(OCc1cc(=O)n2c(n1)sc1ccccc12)c1ccc2c(=O)n3c(nc2c1)CCC3	4.22	-	-	-	-
COc1cccc(CC(NC(C)=O)C(=O)NC2CCN(c3c4c(nc5ncnn35)CCC4)CC2)c1 (stereo not given)	-	-	72	-	-
C#CC(CC)(CC)NC(=O)c1c(C)noc1C	-	-	-	-	-
O=c1[nH]cnc2scc(-c3ccc(F)cc3)c12	-	-	-	-	-
SMILES	D1 mod	JNK3 blocker	SF-1 act	RORa activator	HEK293 NFkB inh
O=C(NCc1ccccn1)C1CCC(=O)N1C1CCCC1 (stereo not given)	-	-	-	-	-
CC(=O)c1cccc(NC(=O)c2cnn3ccccc23)c1	-2.6	-	67	-	-
Cn1c(=O)c2cc(S(=O)(=O)NCCC(=O)NC3CCCCCCC3)ccc2n(C)c1=O	-3.59	-	-	-	-
CC(C)N(C=O)C1(C(=O)NC2CCCCC2)CCCCC1	-3.31	-	-	-	-
Cn1cccc1CNC(=O)Nc1ccc(Cl)c(Cl)c1	-	-	66	60	-
CNC(=O)c1c(N)sc2c1CCCCC2	-	-	-	-	-
Cc1cccn2cc(-c3ccccc3)nc12	-	-	-	75.8	-
CCn1c(SCC(=O)O)nc2sc3c(c2c1=O)CCC3	-	-	-	-	.
CCC(=O)N(Cc1cc2cc(OC)ccc2[nH]c1=O)c1cccc(C)c1	-	-	-	-	-
CCOC(=O)N1CCC(Nc2ccc3nnc(-c4ccccc4)n3n2)CC1	-2.98	-	-	-	-
CC(=O)c1ccc(-c2nc3c4ccccc4ccn3c2C(C)=O)o1	-	-	-	-	89
Cc1ccc(CNC(=O)C2CCCCC2C(=O)O)cc1 (stereo not given)	-	-	-	-	-
COc1ccc(S(C)(=O)=O)cc1S(C)(=O)=O	-	-	-	-	-
O=C(Nc1c(C(=O)NCc2ccco2)cnn1-c1ccccc1)c1ccc(F)cc1	-	-	-	-	-
